In PubChem BioAssay AID463079 (The Scripps Research Institute Molecular Screening Center, 2010) one finds inhibition data, which are given here for 91 molecules.

The term inhibition denotes the drop in the measured response relative to a control, in per cent.

SMILES strings stand for the structures. About 2,000 (0.61%) of roughly 330,000 compounds were called active.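 How the source made its calls: active means inhibition above that plate's mean sample inhibition plus 3 SD (cut at about 26% in these data); inactive means the rest.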 This excerpt belongs to a sample that is enriched for actives.

The assay is described as follows: nonselective Gq signaling inhibition in CHO cells – cell-based, fluorescence, Fluo-8 calcium dye, counter-screen for OX1R antagonist project, primary screen (AID 463079).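 Further: 0% = ATP-challenged DMSO wells and 100% = DMSO wells without ATP.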 The settings on record: parental CHO-K1, ATP-induced calcium, Fluo-8 fluorescence; at 5.6 µM; hits give high values. The procedure, abridged:
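Test system: untransfected parental CHO cell line. Compound: one dose, 5.6 µM nominal. Detection: intracellular calcium via Fluo-8 no-wash fluorescent dye. Measure: % inhibition. Benchmarks: ATP-challenged DMSO wells low, unchallenged DMSO wells high.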
(In general: The purpose of a counterscreen is to sort out artefacts and off-target activity.)
Take `O=C(Nc1ccc(S(=O)(=O)Nc2ncccn2)cc1)C12CC3CC(CC(C3)C1)C2`: the inhibition is -8.7% (inactive). Consider `COCCCNC(=O)CN1C(=O)CSc2ccc(S(=O)(=O)N3CCOCC3)cc21`, for which the inhibition is -10.9% (inactive). For the molecule `Cc1cc(C)cc(Oc2nc3c(C)cccn3c(=O)c2/C=C(\C#N)C(=O)NC2CCS(=O)(=O)C2)c1` (stereo unspecified), the inhibition is -10.7% (inactive).

For the molecule `CCOC(=O)C1=C(C)N(C[C@@H]2CC[C@@H](Cc3ccc(-c4ccccc4)cc3)O2)C(=O)NC1c1ccc([N+](=O)[O-])cc1` (stereo partly specified), the inhibition was -13.7% (inactive). The result for `CCOC(=O)COn1c(=O)c(-c2ccc(OCC)cc2)[n+]([O-])c2ccccc21` reads -6.3% (inactive). Turning to `CC[C@]1(C(=O)OC)[C@H]2C(=O)N(Cc3ccccc3)C(=O)[C@H]2[C@H]2CN=C(SCc3ccc(C#N)cc3)N21`, the inhibition is -26.6% (inactive). As for `Oc1c(Cl)cc(Cl)c(Cl)c1Cc1c(O)c(Cl)cc(Cl)c1Cl`, the inhibition is 70.6% (active).

For the molecule `CCSc1nc(=S)n(CC)c(C)c1C(C)=O`, the inhibition is -1.19% (inactive). For the molecule `COc1ccc(NS(=O)(=O)c2cc(NC(=O)C3CCCCC3)ccc2N2CCOCC2)cc1`, the inhibition was 5.3% (inactive). For the molecule `O=C(/C=C(O)/C=C/c1ccc(O)cc1)/C=C/c1ccc(O)cc1`, the inhibition is 44.2% (active).

`COc1ccc(-n2c(C)cc(C(=O)COC(=O)c3cc(OC)c(OC)cc3NC(=O)c3cccs3)c2C)cc1`: the inhibition was -15.5% (inactive). Take `O=C(NCCc1c[nH]c2ccc(Cl)cc12)c1ccc([N+](=O)[O-])cc1`: the inhibition was 8.94% (inactive). The result for `CCOC(=O)CSc1nnc(CNc2ccc(F)cc2)o1` reads 7.59% (inactive); that for `CCOC(=O)N1CCN(C(=O)C2CCN(Cc3ccc(OC)cc3OC)CC2)CC1`, -15.1% (inactive). On to `Cc1nn(C)cc1/C=C1\CCC/C(=C\c2cn(C)nc2C)C1=O`, for which the inhibition was 1.91% (inactive).

Take `Cc1cccc(-n2c(Cc3cc(=O)[nH]c(=O)[nH]3)nnc2SCC(=O)Nc2cccc(C(F)(F)F)c2)c1`: the inhibition is -7.28% (inactive).

In the case of `COc1cc(NC(=O)CCNC(=O)Cn2ccc3ccccc3c2=O)cc(OC)c1OC`, the inhibition was 0.46% (inactive). `Cc1cc(OCCCN2CCN(Cc3ccccc3)CC2)ccc1[N+](=O)[O-]`: the inhibition is 18.6% (inactive). The same measure for `O=C(CNC(=O)C(c1ccccc1)c1ccccc1)N/N=C\c1ccc2c(c1)OCO2`: 2.64% (inactive); for `CN(c1ccccc1)c1ccc(/C=c2\s/c(=C(/C#N)C(=O)C(C)(C)C)n(Cc3ccco3)c2=O)cc1`: 47.5% (active); for `CC(=O)NCC(=O)NC1CCCc2c1cnn2-c1ccccc1F` (stereo unspecified): 10.8% (inactive).

`Cc1ccc(OCc2cc(C(=O)N(C)CCc3ccccc3)no2)cc1C`: the inhibition was -11.5% (inactive).

As for `COc1ccc(S(=O)(=O)NCCCc2ccccc2)cc1`, the inhibition is 9.88% (inactive).

With `CCCc1nnc(SCC(=O)Nc2ccc(C(=O)OCC)cc2)o1`, the inhibition was -6.7% (inactive). The result for `CCOc1ccccc1OCC(=O)Nc1ccccc1C(=O)NC1CC1` reads 14.9% (inactive). With `O=C(CN1CCN(S(=O)(=O)c2cc(Cl)ccc2Cl)CC1)c1ccc(O)c(O)c1`, the inhibition is -11.1% (inactive).

Turning to `COc1ccc(N2CCN(c3ccc([N+](=O)[O-])cc3Cl)CC2)cc1`, the inhibition is 12% (inactive). Consider `Cc1ccc(C)c(Cn2nnc3c(=O)[nH]c(C(=O)Nc4ccc(F)cc4)nc32)c1`, for which the inhibition is -8.13% (inactive). Take `CCCOc1ccc(Cc2c(O)nc(N)[nH]c2=O)cc1C`: the inhibition was -2.86% (inactive).

For the molecule `FC(F)(F)C1CCCN(c2nsc3ccccc23)C1` (stereo unspecified), the inhibition was 51.7% (active). In the case of `CC1CCCCN1CCCNC(=O)Cn1ncc2c([nH]c3ccccc32)c1=O` (stereo unspecified), the inhibition was -10.7% (inactive). As for `CCCCn1c(SCC(=O)N2CCC(C(=O)OCC)CC2)nc2cc(S(N)(=O)=O)ccc21`, the inhibition is -21.9% (inactive). `CCOCc1nnc(NC(=O)CCS(=O)(=O)Cc2ccccc2)s1`: the inhibition was 3.73% (inactive). On to `CC(C)(C)c1ccc(/C=C/C(=O)Nc2ncccn2)cc1`, for which the inhibition was -20.1% (inactive).

As to `Nc1ncnc2c1ncn2[C@@H]1O[C@H](CNS(=O)(=O)c2ccc(-c3ccno3)s2)[C@@H](O)[C@H]1O`, the inhibition is -2.72% (inactive). The result for `CCCCCNC(=O)C1c2ccccc2Oc2ccccc21` reads -8.91% (inactive); that for `COC(=O)c1ccc(C(=O)NC2CC(C)(C)Cc3c2cnn3-c2ccc(F)cc2)nc1` (stereo unspecified), -9.97% (inactive). Turning to `CCSc1nsc(NC(=O)Nc2ccccc2OC)n1`, the inhibition was -18.1% (inactive). Consider `CCN(CC)C(=O)[C@H]1C[C@H](CC(=O)NCC23CC4CC(CC(C4)C2)C3)C(=O)N2CCc3c([nH]c4cc(CCC(=O)N(C)C)ccc34)[C@]12C`, for which the inhibition was -25.6% (inactive). Consider `Cn1nccc1CNC(=O)c1ccnn1C`, for which the inhibition was 7.66% (inactive).

Regarding `CN(Cc1cccnc1)C(=O)c1cc(COc2ccc3ncccc3c2)on1`, the inhibition is 41.8% (active). On to `O=C1OCCN1C(=O)[C@H]1[C@H](c2ccccc2)C(c2ccc(F)cc2)=NN1c1ccccc1`, for which the inhibition is -16.7% (inactive). `COc1cc(CC(=O)Nc2nc(-c3ccc(F)c(F)c3)cs2)cc(OC)c1OC`: the inhibition was 50.5% (active). For `NS(=O)(=O)c1ccc(CCNC(=O)c2ccc(Cl)cc2[N+](=O)[O-])cc1`, the inhibition was -1.67% (inactive). As to `COc1ccc(-c2noc(C(C)NS(=O)(=O)c3ccc(NC(C)=O)cc3)n2)cc1` (stereo unspecified), the inhibition is -2.83% (inactive). The same measure for `CN(C)S(=O)(=O)c1ccc(Oc2ccc(S(=O)(=O)N(C)C)cc2)cc1`: 53.5% (active). The same measure for `CC1=C/C(=N\OS(=O)(=O)c2ccccc2)C=CC1=O`: 46% (active); for `CCOC(=O)C1CCCN(C(=O)CSc2nnc3nc(C)cc(C)n23)C1` (stereo unspecified): -13.2% (inactive); for `CC1(C)Cc2c(cnn2-c2cccc(F)c2)C(NC(=O)c2cc[n+]([O-])cc2)C1` (stereo unspecified): -5.88% (inactive). As for `Cc1ccc(S(=O)(=O)Nc2ccc(F)c(S(=O)(=O)N3CCOCC3)c2)cc1`, the inhibition is -18.4% (inactive).

As for `COc1ccc(-c2noc(CN(C)S(=O)(=O)c3ccc(C)cc3)n2)cc1`, the inhibition was 38.9% (active). On to `CN(C)C(=O)CCc1ccc2c3c([nH]c2c1)[C@]1(C)[C@@H](C(=O)N2CCOCC2)C[C@H](CC(=O)NCCc2ccccn2)C(=O)N1CC3`, for which the inhibition was 1.44% (inactive).

For `Cc1ccc(S(=O)(=O)N(Cc2cc3ccccc3[nH]c2=O)CC2CCCO2)cc1` (stereo unspecified), the inhibition is -27.8% (inactive). Regarding `COc1ccc(NC2CCCN(C(=O)c3ccncc3)C2)cc1` (stereo unspecified), the inhibition is -8.33% (inactive). The same measure for `C=CCSc1nnc(NC(=O)c2ccc(NC(C)=O)cc2)s1`: -14.6% (inactive); for `COc1cc(C(=O)N2CCN(C/C=C/c3ccccc3)CC2)cc(OC)c1C`: -10.8% (inactive); for `NC(N)=N/N=C/c1ccc(OCc2ccc(Cl)cc2Cl)cc1`: 64.6% (active). On to `CC(=O)c1c(C)[nH]c(C(=O)OCC(=O)Nc2c(C)cccc2C)c1C`, for which the inhibition was -7.2% (inactive).

Consider `COc1ccc(OC)c(-c2csc(NC(=O)COC(=O)C3CC3)n2)c1`, for which the inhibition was -16.7% (inactive). In the case of `O=C(Cc1c(F)cccc1Cl)Nc1ncc([N+](=O)[O-])s1`, the inhibition was 3.65% (inactive). In the case of `Fc1ccc2[nH]c3c(N4CCSCC4)ncnc3c2c1`, the inhibition was 58.3% (active). For `CC[C@]1(C(=O)OC)[C@H]2C(=O)N(Cc3ccccc3)C(=O)[C@H]2[C@H]2CN=C(SCc3ccc(Cl)cc3)N21`, the inhibition was -19.6% (inactive). As for `CCn1nccc1C(=O)Nc1ccc(S(=O)(=O)NC23CC4CC(CC(C4)C2)C3)cc1`, the inhibition was 61% (active). Regarding `Cc1nc2nc(CSc3nc4ccccc4s3)cc(=O)n2[nH]1`, the inhibition is -18.4% (inactive). Take `CC(=O)c1c(C)[nH]c(C(=O)OCC(=O)Nc2sc3c(c2C#N)CCCC3)c1C`: the inhibition is 33.6% (active). The same measure for `Cc1ccc(NS(=O)(=O)c2ccc(C(C)(C)C)cc2)cn1`: -3.3% (inactive); for `CCNC(=S)N1CCN(CCN=CC2=C(O)CC(C)(C)CC2=O)CC1`: -4.83% (inactive); for `COCCN(C(=O)CCC(=O)Nc1nccs1)C(C(=O)NCCC(C)C)c1ccc(F)cc1` (stereo unspecified): -13% (inactive). For the molecule `CN(C)S(=O)(=O)c1ccc(NC(=O)N2CCOCC2)cc1`, the inhibition was -16.7% (inactive). As to `CC(c1ccccn1)N(C)C(=O)c1ccc2nc(Cc3cccc(Cl)c3)oc2c1` (stereo unspecified), the inhibition was -18.4% (inactive).

For the molecule `COc1cc(/C=C2/SC(=S)N(Cc3ccccc3)C2=O)cc(OC)c1O`, the inhibition is 27.6% (inactive). Consider `O=C(O)/C=C/c1ccc(OCCCF)cc1`, for which the inhibition was -5.89% (inactive).

With `Cc1cc(C)c(C)c(S(=O)(=O)Nc2cccnc2)c1C`, the inhibition is -11.2% (inactive). The same measure for `CCC(=C/c1sc2ccc3ccccc3c2[n+]1C)/C=C1\Sc2ccc3ccccc3c2N1C`: 79.9% (active); for `CC(C)Cc1cc(C(=O)NCCc2ccccc2)no1`: -2.04% (inactive). Take `O=C1CC(N2CCN(C(c3ccccc3)c3ccccc3)CC2)C(=O)N1` (stereo unspecified): the inhibition is -12.9% (inactive). `CCOC(=O)[C@H]1[C@H]2COc3ccccc3[C@@H]2N2C(=O)CN(Cc3ccccc3)C(=O)[C@@]12C`: the inhibition was -31.8% (inactive).

`COc1ccc(NS(=O)(=O)c2ccc(NC(=O)c3ccc(N(C)S(C)(=O)=O)cc3)cc2)cc1`: the inhibition is 31.2% (active). Take `CC(C)OCCCNc1ncnc2c1[nH]c1ccc(F)cc12`: the inhibition was 58.6% (active). Consider `CC(C)c1cc(C(N)=O)c(NC(=O)c2cccc(COc3ccc(Br)cc3)c2)s1`, for which the inhibition was -12.5% (inactive). The result for `Cc1cccc(NC(=S)NCCc2ccc(F)cc2)c1C` reads -8.34% (inactive); that for `Cc1nc2ccccc2cc1OCc1ccc(F)cc1`, 54.1% (active); that for `CC(=O)NC(CC(=O)O)c1ccc(F)cc1` (stereo unspecified), 14.5% (inactive).

As for `CC[C@]12c3[nH]c4cc(CCC(=O)N(C)C)ccc4c3CCN1C(=O)[C@@H](CC(=O)NCc1ccco1)C[C@@H]2C(=O)N1CCN(C(=O)c2ccco2)CC1`, the inhibition was -6.08% (inactive). On to `CCC(C)(C)NC(=O)C1c2ccccc2Oc2ccccc21`, for which the inhibition was 41.2% (active).

On to `Cc1cccn2cc(-c3cccc(S(=O)(=O)N4CCCCC4)c3)nc12`, for which the inhibition is -20.2% (inactive).

In the case of `CN(CC(=O)Nc1cccc(F)c1)CC(=O)Nc1cccc([N+](=O)[O-])c1`, the inhibition is -2.05% (inactive). Turning to `CC(=O)c1ccc(NC(=S)NC(=O)CC(C)C)cc1`, the inhibition is 7.82% (inactive). For `CCOC(=O)Cn1c(-c2cccnc2Cl)nc2ccccc21`, the inhibition is 6.66% (inactive). The same measure for `Cc1ccc(O/C=C2\OC(=O)c3ccccc32)cc1`: 3.04% (inactive). The same measure for `O=C(O)CCN1C(=O)CC2(CCCCC2)C1=O`: 6.17% (inactive).
